# Legend:
# Type in all cases: functional, cell-based
# A549 = assay: Cytotoxicity against human A549 cells after 24 hrs by MTT assay; conditions: A549, 24 h
# Summary of the method: (§1)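 ATCC cells kept adherent at 37 °C, 5% CO2 (A549: F12K + 10% FBS; HepG2, MCF-7: MEM + 1 mM pyruvate + 10% FBS; CAKI 1: McCoy's + 10% FBS). Seeded and grown 24 h, then exposed 24 h to compounds in FBS-free medium (final DMSO 0.25%). PBS wash, MTT 0.5 mg/mL in phenol-red-free MEM for 3 h at 37 °C, formazan dissolved in DMSO, read at A540. Two experiments in triplicate; IC50 derived.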
# CAKI-1 = assay: Cytotoxicity against human Caki1 cells after 24 hrs by MTT assay; conditions: CAKI-1, 24 h; summary of the method: as §1
# HepG2 = assay: Cytotoxicity against human HepG2 cells after 24 hrs by MTT assay; conditions: HepG2, 24 h; summary of the method: as §1
# MCF7 = assay: Cytotoxicity against human MCF7 cells after 24 hrs by MTT assay; conditions: MCF7, 24 h; summary of the method: as §1
Compound,IC50 (A549) [µM],IC50 (CAKI-1) [µM],IC50 (HepG2) [µM],IC50 (MCF7) [µM]
CC(=O)OC(C)(C)/C=C/C(=O)[C@](C)(O)[C@H]1[C@H](O)C[C@@]2(C)[C@@H]3CC=C4[C@H](C[C@H](O)C(=O)C4(C)C)[C@]3(C)C(=O)C[C@]12C [CUCURBITACIN B],46.6,7.1,0.76,0.78
CC(=O)O[C@H](C[C@@H](OC(C)=O)C(C)(C)O)[C@@H](C)[C@H]1CC[C@@]2(C)[C@@H]3CC=C4[C@@H](CCC(=O)C4(C)C)[C@]3(C)CC[C@]12CO [LEUCOPAXILLONE A],> 300,108,96.7,7.94
CC(=O)O[C@H](C[C@@H](OC(C)=O)C(C)(C)O)[C@@H](C)[C@H]1CC[C@@]2(C)[C@@H]3CC=C4[C@@H](CCC(=O)C4(C)C)[C@]3(C)[C@]3(O)C[C@]12CO3 [LEUCOPAXILLONE B],155,30.3,86.9,86.9
